Lmaj promast = inhibitors of Leishmania major promastigote growth; 200,000 tested, 9% active; Leishmania major promastigotes, resazurin fluorescence viability; inhibition, % at 10 µM; in the data active = inhibition above about 50%;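 also: promastigotes grown with compound for 44 hours at 28 °C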
PMI act satM6P = activators of human phosphomannose isomerase at near-saturating mannose 6-phosphate; activation factor at 20 µM; coupled PMI enzyme assay, resazurin fluorescence, 20 min; active compounds read high; 1 = untreated enzyme, 0 = substrate-free blank; 190,000 tested, 0.34% active; P34949; AID 1216;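 active = activation factor of 2 or more at 20 µM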
Target sequence (P34949 whole entry, looked up): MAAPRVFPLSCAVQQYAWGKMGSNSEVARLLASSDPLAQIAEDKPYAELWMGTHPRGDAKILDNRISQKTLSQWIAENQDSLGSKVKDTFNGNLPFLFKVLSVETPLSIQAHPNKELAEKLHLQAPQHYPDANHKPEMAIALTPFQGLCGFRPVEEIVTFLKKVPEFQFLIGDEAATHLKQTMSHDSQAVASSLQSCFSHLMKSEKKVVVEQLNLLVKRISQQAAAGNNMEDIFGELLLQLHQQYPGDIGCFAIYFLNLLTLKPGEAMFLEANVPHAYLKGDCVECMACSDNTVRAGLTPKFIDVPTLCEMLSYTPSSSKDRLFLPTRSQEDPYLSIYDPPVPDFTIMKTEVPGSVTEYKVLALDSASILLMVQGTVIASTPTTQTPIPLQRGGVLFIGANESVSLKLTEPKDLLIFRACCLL
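Test system: human phosphomannose isomerase with PGI, G6PDH, diaphorase coupling enzymes; Amount: PMI at 15 ng/mL final; Reagent: Mannose-6-phosphate 1.0 mM (near-saturating) plus 0.22 mM NADP+; Timing: 20 min, room temperature; Technique: resorufin fluorescence at Ex 544/Em 590 nm; Dosing: 20 µM single dose.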
PMI activator = increases human mannose-6-phosphate isomerase activity | activation factor at 20 µM | AID 1214 | purified human PMI, coupled resazurin fluorescence, 20 min; active compounds read high; 1 = vehicle control, 0 substrate-free wells | 190,000 tested, 0.005% active | P34949;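 active = activation factor of 2 or more at 20 µM, relative to plate controls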
WT yeast gro inh = growth inhibition of WT yeast, mitochondrial fusion screen | AID 1362 | inhibition, % at 10 µM | 190,000 tested, 2.1% active | mitochondrial fusion phenotypic screen, WT strain; in the data active = inhibition above about 58%; tested in S. cerevisiae
Diaph act CS = counter-screen for diaphorase-based assays: diaphorase activators and chemical reducers. Diaphorase/resazurin coupled assay, resorufin fluorescence, 16 min; active compounds read high; 1 = vehicle wells, 0 = NADH-free wells. activation factor at 20 µM. 190,000 tested, 0.005% active. AID 1229;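 active = diaphorase activity raised at least twofold by the compound at 20 µM; inactive = activation factor below 2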
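System – purified diaphorase enzyme from Clostridium kluyveri · Input – enzyme 0.07 U/mL final · Also added – final NADH 0.114 mM, resazurin 0.1 mM · Measured by – fluorescence of resorufin, 544 nm excitation, 590 nm emission · Timing – 16 min enzyme reaction, ambient temperature · Measure – resorufin increase flagging diaphorase activators or reducers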
The depositor's hits bear a star; . = no result given. Hits are enriched below; roughly 10% of the tested compounds scored in any of these assays.

SMILES | Lmaj promast | PMI act satM6P | PMI activator | WT yeast gro inh | Diaph act CS
Cn1cccc1-c1cc(C(=O)N/N=C/C=C/c2ccccc2)[nH]n1 | 32 | 0.8 | 0.9 | 17 | 0.8
CN1/C(=C/C(=S)NC(=O)C2CCC2)C(C)(C)c2ccccc21 | 1 | 1 | 0.9 | 25 | 0.7
CCOC(=O)C1(CCc2ccccc2)CCN(Cc2ccc(OC)cc2)CC1 | 85* | 1 | 0.9 | 40 | 0.9
CCOc1ccc2oc(C(=O)OCC(=O)NC3CC3)c(C)c2c1 | 0 | 0.9 | 0.9 | -15 | 0.9
Cc1ccnc(NC(=O)c2ccc([N+](=O)[O-])o2)c1 | 99* | 1 | 1 | 6 | 1
O=C(COc1ccc(Br)cc1)N/N=C1/SCC(=O)N1Cc1ccco1 | 15 | 0.9 | 0.9 | 0 | 1
S=C(NCCSCc1c(Cl)cccc1Cl)Nc1ccccc1 | 17 | 0.8 | 0.9 | 82* | 0.7
CCCc1ccc(-c2cc(C(=O)Nc3ccc([N+](=O)[O-])cn3)c3ccccc3n2)cc1 | 76* | 1 | 0.9 | 9 | 0.9
COc1ccccc1Nc1nnc(SCC(=O)NC(=O)Nc2ccc3c(c2)OCCO3)s1 | 56* | 1 | 0.9 | -11 | 1
CCCNS(=O)(=O)c1cc(Cl)ccc1OC | 0 | 1.1 | 1 | -5 | 1.1
Cc1c(NC2(C#N)CCCC2)c(=O)n(-c2ccccc2)n1C | 0 | 0.8 | 1 | -5 | 0.8
CCSc1nc2ccccc2n1C(=O)/C=C\c1ccc(OC)c(OC)c1 | 90* | 0.9 | 0.9 | -8 | 0.8
COc1ccc(S(=O)(=O)Nc2ccccc2C(=O)OC2CCCN(C)C2)cc1OC (stereo not given) | 100* | 1 | 1 | -3 | 0.9
S=C(NCCc1ccccc1)Nc1cccc2cnccc12 | -7 | 0.4 | 0.9 | -3 | 0.8
CN(Cc1ccc(OC(F)F)cc1)Cc1nc2c(Br)cc(Br)cc2c(=O)[nH]1 | 4 | 1 | 0.9 | 70* | 0.8
COc1ccccc1-c1coc2cc(OC(=O)/C=C/c3ccccc3)ccc2c1=O | -4 | 0.4 | 1 | 2 | 0.9
Cn1c(SCC(=O)N2CCN(c3ccccc3)CC2)nnc1-c1ccncc1 | -5 | 1.1 | 1.1 | -12 | 0.9
C/C(=N\n1cnnc1)c1ccccc1 | -2 | 0.9 | 0.9 | -3 | 0.9
Cc1cc(C(=O)Nc2cccc(S(=O)(=O)N3CCCCC3)c2)c2ccccc2n1 | 3 | 0.9 | 1 | 10 | 0.8
COc1ccc(/C=C/C(=O)c2cc(F)ccc2OC(=O)c2ccccc2C)cc1OC | 60* | 0.9 | 0.9 | 6 | 0.8
Cc1nc(CS(=O)c2ccc(Cl)cc2)cc(NCc2ccc(Cl)cc2Cl)n1 (stereo not given) | 7 | 0.9 | 0.9 | 59* | 0.8
COc1ccc(S(=O)(=O)N2CCOCC2)cc1NC(=O)CSc1nnc2ccccn12 | 4 | 1 | 1 | -20 | 0.8
CC(C)CCN1CCN(CCCn2cccn2)CC1CCO (stereo not given) | 9 | 1 | 0.9 | 9 | 1
O=C(c1ccco1)N1CCN(CCOCCOc2cccc3ccccc23)CC1 | 90* | 1 | 1 | 2 | 0.8
COCCn1c(SCC#N)nnc1-c1ccc([N+](=O)[O-])cc1 | -5 | 1.1 | 1.1 | -2 | 0.9
SMILES | Lmaj promast | PMI act satM6P | PMI activator | WT yeast gro inh | Diaph act CS
CC(C)CC(=O)NC(NC(=S)Nc1sc2c(c1C#N)CCCC2)C(Cl)(Cl)Cl (stereo not given) | -5 | 0.8 | 0.7 | 8 | 0.7
O=C(NNS(=O)(=O)c1ccc(F)cc1)C1CCN(Cc2cccc(F)c2)CC1 | 86* | 1 | 1 | -2 | 1
CC1CCN(S(=O)C23CC4CC(CC(C4)C2)C3)CC1 (stereo not given) | -4 | . | . | 8 | .
O=C(CN1CCCC1)N1c2ccccc2Sc2ccc(C(F)(F)F)cc21 | 13 | 1.2 | 1.2 | -14 | 1
Cc1ccc(OCCSc2nc(NC(C)C)nc(NC(C)C)n2)cc1 | 34 | 0.9 | 0.8 | 72* | 0.8
COc1ccc(N2CCC(CNC(=S)Nc3cccc(C)c3)C2)cc1 (stereo not given) | 72* | 0.5 | 0.6 | 20 | 1
CC1(C)COC(c2cccc(C3=NC(C)(C)CO3)n2)=N1 | 5 | 1 | 1 | -9 | 0.9
COc1cccc(C(=O)N2CCN(C3CCC(c4ccccc4)CC3)CC2)c1 (stereo not given) | 89* | 0.9 | 0.8 | 6 | 0.9
O=C(CCC(=O)c1cccs1)OCc1nc2ccccc2s1 | -8 | 1 | 1 | 0 | 0.9
Cc1ccc(N=Nc2ccc(O)c3ncccc23)cc1 | 100* | 0.6 | 1.1 | 64* | 0.9
Cc1c(C(=O)N/N=C/C(C)C)[nH]c2c([N+](=O)[O-])cccc12 | -9 | 0.8 | 0.9 | -1 | 0.8
C/C(=N\NC(=O)C1CCCN(S(=O)(=O)c2ccccc2)C1)c1ccccn1 (stereo not given) | 99* | 0.9 | 0.9 | 9 | 0.9
CSc1ccc(/C=N/NC(=O)CNc2cccc3ccccc23)cc1 | -3 | 0.8 | 0.8 | 12 | 0.8
CCc1ccc(N(CC(=O)Nc2nc3ccc(C)cc3s2)S(=O)(=O)c2c(C)noc2C)cc1 | 52* | 0.9 | 0.9 | 48 | 0.8
O=C(CSc1nnc(NC(=O)c2ccco2)s1)Nc1ccccc1 | -10 | 1 | 1.1 | -25 | 1
COc1cccc(N(C(=O)CS(=O)CC(=O)Nc2ccc(F)cc2)C(C(=O)NC2CCCCC2)c2cccs2)c1 (stereo not given) | 25 | 0.9 | 0.9 | 3 | 1
COc1ccccc1/C=C(/C(=O)OCC(=O)N(C)Cc1ccccc1)c1ccccc1 | 10 | 1 | 1 | 6 | 0.9
Cc1ccc(NC(=O)CS(=O)CC(=O)NC2CCN(Cc3ccccc3)CC2)c(C)c1 (stereo not given) | -4 | 1 | 1 | 10 | 0.9
COc1cccc(CNCCc2c[nH]c3ccccc23)c1OCc1ccc(F)cc1 | 100* | 1 | 0.9 | 24 | 1
O=C(COc1ccccc1)Nc1cccc(-c2nc3cc4ccccc4cc3[nH]2)c1 | 32 | 0.9 | 0.9 | 75 | 0.8
O=C(COC(=O)C1CC(=O)N(Cc2ccccc2)C1)c1ccc(F)cc1 (stereo not given) | -6 | 1.1 | 1.1 | -4 | 1.1
CC(C)(C)[C@H]1C=C(C(=O)Nc2ccccc2)O[C@@H](OCc2ccc(CO)cc2)C1 | 41 | 0.9 | 0.9 | -14 | 0.7
COc1ccc(C(=O)N(C)c2c(C)n(C)n(-c3ccccc3)c2=O)cc1OC | -7 | 1 | 1 | 12 | 1
Cc1ccc2nc(-c3ccc(NC(=S)NC4CC(C)(C)NC(C)(C)C4)cc3)sc2c1 | 98* | 1 | 1 | 60* | 1.5
CCOc1ccc(NC(=O)CC2C(=O)N(c3ccc(OC)cc3)C(=S)N2Cc2ccccn2)cc1 (stereo not given) | 80* | 0.9 | 0.9 | -12 | 0.8
O=C1COc2ccc(-c3csc(=Nc4ccc(OC(F)F)cc4)n3CC3CCCO3)cc2N1 (stereo not given) | 99* | 1 | 0.9 | 54 | 0.9
Cc1c(Br)c([N+](=O)[O-])nn1CC(=O)NCCc1c[nH]c2ccccc12 | 69* | 0.9 | 1.1 | 2 | 1

Screening results: PubChem BioAssay, several laboratories
